Compound activity: PubChem, Sanford-Burnham Center for Chemical Genomics
STEP inh: blocks human striatal-enriched tyrosine phosphatase | 0.25% of 360,000 active | AID 588621 | P54829 | inhibition, % at 20 µM | recombinant STEP, OMFP fluorogenic substrate, fluorescence;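 active = inhibition at 20 µM, scaled per plate between control wells, above about 37%, limit read from the data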;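 also: 0% = DMSO with enzyme and substrate and 100% = substrate only without enzyme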
Target sequence (P54829 whole entry, looked up): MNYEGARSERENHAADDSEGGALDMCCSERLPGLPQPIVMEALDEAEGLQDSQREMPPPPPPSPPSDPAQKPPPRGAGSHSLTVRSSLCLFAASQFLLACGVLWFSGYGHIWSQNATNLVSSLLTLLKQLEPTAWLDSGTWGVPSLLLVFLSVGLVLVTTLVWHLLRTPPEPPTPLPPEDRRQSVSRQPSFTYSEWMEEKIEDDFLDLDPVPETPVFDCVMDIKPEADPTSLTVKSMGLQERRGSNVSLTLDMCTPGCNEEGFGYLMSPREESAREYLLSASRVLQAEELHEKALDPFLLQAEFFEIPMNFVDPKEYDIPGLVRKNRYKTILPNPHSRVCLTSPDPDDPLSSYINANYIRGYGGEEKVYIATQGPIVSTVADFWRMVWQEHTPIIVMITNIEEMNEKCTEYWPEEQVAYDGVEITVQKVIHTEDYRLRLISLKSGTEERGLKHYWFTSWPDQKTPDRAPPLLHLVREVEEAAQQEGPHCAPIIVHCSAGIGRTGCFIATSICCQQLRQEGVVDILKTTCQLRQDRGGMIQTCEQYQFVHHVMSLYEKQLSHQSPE
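Material: STEP (striatal-enriched tyrosine phosphatase) enzyme, cell-free | Medium: 50 mM Bis-Tris pH 6.0 with 2.5 mM DTT and 0.005% Tween 20 | Read-out: Percent inhibition scaled to no-enzyme and uninhibited-enzyme controls, plate-pattern corrected | Signal: Fluorescence read at 480 nm ex / 540 nm em | Times: 20 min reaction, room temperature, in the dark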
SUMO1 PPI mod: modulators of human SUMO1-mediated protein-protein interactions; P63165; SUMO1 binding to a labelled peptide, TR-FRET, 1 h; inhibition, % at 20 µM; 0.33% of 360,000 active; AID 602429; in the data active = inhibition above about 37%
LMPTP inh: LMPTP (human) inhibition; recombinant LMPTP-A, OMFP fluorogenic substrate, fluorescence intensity; inhibition, % at 20 µM; 0.22% of 360,000 active; P24666;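 active = compounds that cut the enzyme signal by at least half of the control window in the single-dose screen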;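 also: plate controls were DMSO wells with enzyme plus substrate for no effect and substrate without enzyme for full effect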
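Buffer or medium: Bis-Tris pH 6.0, DTT, detergent; Assay system: LMPTP-A enzyme; Quantity: 0.625 nM enzyme; Detection: endpoint fluorescence intensity; Times: 50 min dark incubation at room temperature; Controls: substrate-only low control, DMSO enzyme-plus-substrate high control; Doses: single 20 µM dose; Read-out: percent inhibition versus substrate-only and uninhibited controls; Reagent: 400 µM OMFP.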
DNMT1 inh: DNMT1 (human) enzyme inhibition | P26358 | DNMT1 molecular beacon, Hinp1I cleavage, fluorescence | inhibition (reported as % activation of signal), % at 10 µM | 0.83% of 360,000 active; in the data active = inhibition above about 50%
Scp1 inh: Scp-1 (human) phosphatase inhibition; AID 493091; Recombinant Scp1, phosphopeptide, malachite green phosphate absorbance; 0.88% of 340,000 active; inhibition, % at 20 µM; Q9GZU7;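 active = inhibition above about 50% at 20 µM, limit read from the data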;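 also: plate controls were DMSO wells with enzyme for no effect and wells lacking enzyme for full effect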
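System: truncated SCP-1 phosphatase (76-261aa); medium: Tris acetate buffer pH 5.5 with MgCl2 and Tween-20; incubation: 45 min room-temperature reaction, 5 min colour, 30 min stabiliser; compound: single 20 µM dose, 1% DMSO; reagent: Phosphorylated 17-residue peptide substrate; read-out: % inhibition at 20 µM; technique: colorimetric free-phosphate detection, absorbance 630 nm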
Active calls of the source: *; . = no result shown; + = active, no number. Hits are enriched below; roughly 1.7% of the tested compounds scored in any of these assays.

SMILES	STEP inh	SUMO1 PPI mod	LMPTP inh	DNMT1 inh	Scp1 inh
Cc1ccccc1C(=O)N1CCC(C(=O)N(CC(C)C)c2c(N)n(CC(C)C)c(=O)[nH]c2=O)CC1	-2	1	-1	2	5
CCCC(C)NC(=O)c1c2c(nc3ccccc13)CCC2 (centres undefined)	0	12	-1	29	21
Cc1ccccc1P(=O)(c1ccccc1)c1ccccc1C	-3	44*	-2	-1	.
CC1(C)Oc2cc3oc(=O)ccc3c3c2C2C1CCC(C)(O3)C2O (centres undefined)	-4	3	-1	3	.
Cc1ccccc1C(=O)N1CCC(C(N)=O)CC1	2	55*	-2	2	-6
CC1=CC(=O)c2ccccc2C1=O	-3	-30	0	-21	-9
CC(C)C[C@@H](COCc1ccc([N+](=O)[O-])cc1)N1CCN(C(=O)c2ccc(C(F)(F)F)cc2)CCC1=O	.	-3	2	.	.
Nc1nc(-c2ccccc2)c(-c2ccc([N+](=O)[O-])cc2)s1	1	-18	1	-2	-1
N#C/C(=C/c1ccc(-c2cccc([N+](=O)[O-])c2)o1)C(=O)Nc1nc(-c2cccs2)cs1	-1	-13	3	30	-1
Cc1cc(N2CCN(C(C(=O)NC3CCCC3)c3ccc(-c4ccccc4)cc3)CC2)c2ccccc2n1 (centres undefined)	.	-2	94*	.	.
O=C(O)c1cccc(S(=O)(=O)NCc2cccs2)c1	0	27	-1	7	-7
Cc1cc(Nc2ccccc2C(=O)O)n(-c2cccc(Cl)c2)n1	-1	42*	-1	2	-7
O=C(/C=C/c1ccco1)NC(=S)Nc1ccc(C(=O)O)cc1	28	26	0	91*	52*
NC(=O)c1nc[nH]c1C(=O)Nc1cccc(C(F)(F)F)c1	-1	9	-3	4	-6
NC(=S)N=Nc1ccc(NN=C(N)N)cc1	84*	27	41	6	-14
Clc1ccc(N=c2ssnc2Cl)nc1	31	21	79*	-6	-11
Cn1c(CC(=O)NNC(=O)c2ccc(F)cc2Cl)nc2ccccc21	2	43*	-1	0	-8
O=C(N/N=C/c1ccc(O)cc1)c1cccc(C(F)(F)F)c1	-3	-4	-1	-8	-12
CC(C)n1nccc1NC(=O)Nc1ccccc1	-2	1	0	2	-1
N#Cc1c(SCC(=O)Nc2nccs2)sc2c(O)cc(=O)[nH]c12	34	20	31	43	68*
COc1ccc(C(=O)ON=C2C=C(C)C(=O)C(C)=C2)cc1	0	-20	2	8	-6
CC12CCC(=O)N1C(C(=O)Nc1cc(Cl)ccc1N1CCOCC1)CS2 (centres undefined)	1	-1	1	-2	-6
CC(=O)Nc1ccc(C(=O)Nc2nc(-c3cccnc3)cs2)cc1	12	60*	6	-4	8
O=C(CSCc1cccc(Br)c1)N=Nc1c(O)[nH]c2ccccc12	-1	-21	2	0	-8
O=C(Cn1cnc2sc(-c3ccccc3)cc2c1=O)NCc1ccco1	-1	-9	-1	-4	71*
SMILES	STEP inh	SUMO1 PPI mod	LMPTP inh	DNMT1 inh	Scp1 inh
Cc1ccc(NCc2ccccc2OCc2ccccc2F)cc1	-1	-4	4	-5	2
O=c1oc2cc(O)ccc2cc1-c1nc2c(s1)CCc1ccccc1-2	-37	-7	1	+	-8
CCOC(=O)NCc1ccc2c(c1)cc(C)n2C	6	-28	4	-12	-8
CCC(=O)c1ccc(OCC(=O)OCC(=O)N2c3ccccc3NC(=O)C2(C)C)cc1	5	12	1	9	9
CSc1nc(N(CCO)CCO)c2sc3nc(-c4ccco4)c4c(c3c2n1)CCC4	56*	74*	68*	96*	81*
C=CCn1cc(/C=C/c2cc[n+](C)cc2)c2ccccc21	-14	-89	-3	16	16
COc1ccc(/C=C2\CCc3c2nc2ccccc2c3C(=O)O)cc1OC	4	13	1	4	15
CN1C(=O)/C(=C/c2ccc(-c3ccccc3[N+](=O)[O-])o2)SC1=Nc1ccc(Cl)c(C(=O)O)c1	9	39*	2	-10	3
COC(=O)c1ccc2c(c1)C(=O)/C(=C/c1ccc(O)cc1)O2	-1	47*	7	-5	18
COc1cc(NC(=O)c2ccc(Cl)cc2)c(Cl)cc1NC(=O)c1cccnc1	4	4	2	-3	-2
O=[N+]([O-])c1cccc2c(S(=O)(=O)N3CCOCC3)cccc12	59*	-25	21	14	32
Cc1ccccc1NC1=C/C(=N\S(=O)(=O)c2cccs2)c2ccccc2C1=O	7	29	9	69*	-14
CN1C(=O)S/C(=C/c2ccc(OCc3cccc(C(=O)O)c3)cc2)C1=O	2	-14	4	1	52*
CCOC(=O)c1ccc(N=Cc2cnc(N)nc2N)cc1	-1	-11	-1	-1	7
CN(C(=S)NC(=O)c1ccc(Cl)cc1)C1CCCCC1	20	5	72*	-4	70*
COc1cc(CNc2ncc(-c3ccc(Br)cc3)n2C)cc(OC)c1O	2	6	-1	2	1
COc1ccccc1C(=O)Nc1nc2cc3c(cc2s1)OCCO3	6	2	0	17	-5
COc1ccccc1-c1nnc(SCC(=O)NC2CCCCC2)n1C	-2	-1	0	2	-5
CC(=O)c1c(C)[nH]c(C(=O)OCC(=O)N2CCc3ccccc32)c1C	-4	-5	0	50*	6
Nc1nn2c(-c3ccccc3)cc(=O)[nH]c2c1N=Nc1ccc(Br)cc1	14	-3	56*	-31	13
CCOc1ccc(S(=O)(=O)Nc2ccccc2SC)cc1	2	1	2	-6	-4
CCn1c(SC(C)C(=O)O)nc2sc3c(c2c1=O)CCC3 (centres undefined)	10	13	15	90*	78*
Brc1ccc2c(c1)-c1ccccc1C1=NCCN12	4	1	6	53*	.
O=C(CSc1nc2nn(-c3ccccc3)c(=O)c-2c2n1CCCCC2)c1ccc(O)c(O)c1	3	3	68*	2	49
